Assay results taken from ChEMBL document CHEMBL3232882, “N-Acyl-phosphoramidates as potential novel form of gemcitabine prodrugs” (Bioorg Med Chem, 2014).
Activity calls are given as the source filed them. The calls are words filed in the database; no cut-off is given here.

Experiments:
[1] = molecular target: T1, Adenosine 5'-monophosphoramidase HINT1 (Oryctolagus cuniculus, UniProt P80912); assay: Drug metabolism assessed as recombinant rabbit HINT1-mediated hydrolysis of NH2-pdFdC to pdFdC per ug protein at 0.2 mM by RP-HPLC analysis; format: ADME; settings: 200 µM
T1 sequence (P80912 whole entry): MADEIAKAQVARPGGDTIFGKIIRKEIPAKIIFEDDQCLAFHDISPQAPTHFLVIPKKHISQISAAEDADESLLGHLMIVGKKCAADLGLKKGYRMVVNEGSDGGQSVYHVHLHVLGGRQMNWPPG
Summary of the method: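 Recombinant Hint-1 expressed in E. coli BL21 from pSGA02-HINT, purified by AMP-agarose affinity; hydrolysis of NH2-pdFdC to pdFdC at 0.2 mM substrate, activity expressed per µg protein; products followed by RP-HPLC on C18 column with acetonitrile gradient in 0.1 M triethylammonium bicarbonate, pH 7.4, peak areas integrated.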

Escherichia coli [2] = assay: Activity of Escherichia coli DNA polymerase 1 with 3' to 5'-exonucleolytic activity after 2 hrs by single base extension reaction based electrophoresis method
Summary of the method: (§1)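 Test compound with KF+ or KF- (1U) in 0.05 M Tris-HCl pH 8.0, 5 mM MgCl2, 1 mM DTT, 2 h at 37 °C, then heat-denatured. Read-out was 20% PAGE/7 M urea, autoradiography and quantitation of n+1 product; dCTP reaction served as control.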

[3] = Inhibition of Escherichia coli DNA polymerase 1 without 3' to 5'-exonucleolytic activity using dCTP as substrate assessed as single base extension reaction after 2 hrs
Summary of the method: (§2)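 Compound (0.4–2.0 mM; 1- to 5-fold over dCTP) added together with 0.4 mM dCTP in 0.05 M Tris-HCl pH 8.0, 5 mM MgCl2, 1 mM DTT, 2 h at 37 °C. The n+1 product was quantified after 20% PAGE/7 M urea and autoradiography; EC50 is the concentration giving 50% inhibition.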

CFPAC-1 [4] = assay: Cytotoxicity against human CFPAC-1 cells assessed as reduction of cell survival after 96 hrs by MTT assay; format: functional, cell-based; settings: CFPAC-1, 96 h
Summary of the method: (§3)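 HeLa seeded at 7×10^3 and CFPAC at 10^4 per well in RPMI 1640 with 10% FCS under 5% CO2. After 24 h, exposure to compounds (aqueous 100 mM stock; final 1 mM to 1×10^-6 mM) for 72 or 96 h. MTT 2 h, formazan dissolved in 20% SDS/50% DMF pH 4.7, A570/650. Untreated cells = 100%; IC50 from dose-response curves, 2 independent experiments in triplicate.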

K562 = assay: Cytotoxicity against human K562 cells assessed as reduction of cell survival after 48 hrs by MTT assay; format: functional, cell-based; settings: K562, 48 h
Summary of the method: (§4)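 HUVEC (from fresh umbilical cords, gelatin-coated dishes, RPMI 1640 with 20% FBS, heparin, ECGF) and K562 (RPMI 1640, 10% FCS) were seeded at 7×10^3 per well. After 24 h, exposure for 48 h to compounds from 100 mM aqueous stock, final 1 mM down to 1×10^-6 mM. MTT read at 570/650 nm; untreated = 100%; IC50 from dose-response curves, mean of 2 experiments in triplicate.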

Thermococcus sp. 9oN-7 [5] = assay: Inhibition of Thermococcus sp. 9oN-7 therminator DNA polymerase assessed as single base extended product level after 1 hr by single base extension reaction based electrophoresis method; set-up: concentration or dose not given beside the values
HeLa [6] = assay: Cytotoxicity against human HeLa cells assessed as reduction of cell survival after 72 hrs by MTT assay; format: functional, cell-based; summary of the method: as §3
[7] = molecular target: T1, Adenosine 5'-monophosphoramidase HINT1; assay: Stability assessed as rabbit recombinant HINT1-mediated compound hydrolysis at 1 mM after 22 hrs by RP-HPLC analysis; format: ADME; settings: 1000 µM
Summary of the method: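 Recombinant Hint-1 was expressed from pSGA02-HINT in E. coli BL21, purified on AMP-agarose, and dialysed into 20 mM Tris pH 7.5/150 mM NaCl. Substrate 1 mM in 20 mM Na-HEPES pH 7.2, 0.5 mM MgCl2 with rHint-1, 22 h at 37 °C. Analysed by C18 RP-HPLC at 260 nm via peak integration; mean ± SE of at least duplicate.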

[8] = Inhibition of Escherichia coli DNA polymerase 1 with 3' to 5'-exonucleolytic activity using dCTP as substrate assessed as single base extension reaction after 2 hrs; summary of the method: as §2
CFPAC-1 [9] = assay: Cytotoxicity against human CFPAC-1 cells assessed as reduction of cell survival after 72 hrs by MTT assay; format: functional, cell-based; settings: CFPAC-1, 72 h; summary of the method: as §3
[10] = molecular target: T2, HINT1 (adenosine 5'-monophosphoramidase) (Homo sapiens, UniProt P49773); assay: Stability in human HeLa cell lysate assessed as HINT-1-mediated phosphoramidase activity by measuring compound remaining at 1 mM after 22 hrs by RP-HPLC analysis relative to control; format: ADME, cell-based; settings: read-out: Stability
T2 sequence (P49773 whole entry): as the sequence (P80912 whole entry) above, with Q37R, A65V, A69D, K91N, N122H counted along it
Summary of the method: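 HeLa lysate from confluent cells, sonicated in PBS with protease inhibitors. Substrate 1 mM in 20 mM Na-HEPES pH 7.2, 0.5 mM MgCl2, 22 h at 37 °C. Ice-quenched, heat-denatured, centrifuged. C18 RP-HPLC (acetonitrile 0–8% in 0.1 M TEAB pH 7.4) at 260 nm; intact substrate quantified by peak integration; mean ± SE of at least duplicate.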

HeLa [11] = assay: Cytotoxicity against human HeLa cells assessed as reduction of cell survival after 96 hrs by MTT assay; format: functional, cell-based; summary of the method: as §3
[12] = molecular target: T2, HINT1 (adenosine 5'-monophosphoramidase); assay: Stability in human K562 cell lysate assessed as HINT-1-mediated phosphoramidase activity by measuring compound remaining at 1 mM after 22 hrs by RP-HPLC analysis relative to control; format: ADME, cell-based; settings: read-out: Stability
Summary of the method: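 K562 lysate from confluent cells, scraped and sonicated in PBS with protease inhibitors. Substrate 1 mM in 20 mM Na-HEPES pH 7.2, 0.5 mM MgCl2, with lysate protein, 22 h at 37 °C. Quenched on ice, heat-denatured, centrifuged. Supernatant analysed by C18 RP-HPLC (0–8% acetonitrile in 0.1 M TEAB pH 7.4, 20 min) at 260 nm. Peaks integrated; products identified by co-injection; mean ± SE, at least duplicate.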

Escherichia coli [13] = assay: Activity of Escherichia coli DNA polymerase 1 without 3' to 5'-exonucleolytic activity after 2 hrs by single base extension reaction based electrophoresis method; summary of the method: as §1
Thermococcus sp. 9oN-7 [14] = assay: Activity of Thermococcus sp. 9oN-7 therminator DNA polymerase after 2 hrs by single base extension reaction based electrophoresis method
[15] = molecular target: T3, DNA polymerase alpha catalytic subunit (Homo sapiens, UniProt P09884); assay: Inhibition of human DNA polymerase alpha using dCTP as substrate assessed as single base extension reaction after 2 hrs
T3 sequence (P09884 whole entry): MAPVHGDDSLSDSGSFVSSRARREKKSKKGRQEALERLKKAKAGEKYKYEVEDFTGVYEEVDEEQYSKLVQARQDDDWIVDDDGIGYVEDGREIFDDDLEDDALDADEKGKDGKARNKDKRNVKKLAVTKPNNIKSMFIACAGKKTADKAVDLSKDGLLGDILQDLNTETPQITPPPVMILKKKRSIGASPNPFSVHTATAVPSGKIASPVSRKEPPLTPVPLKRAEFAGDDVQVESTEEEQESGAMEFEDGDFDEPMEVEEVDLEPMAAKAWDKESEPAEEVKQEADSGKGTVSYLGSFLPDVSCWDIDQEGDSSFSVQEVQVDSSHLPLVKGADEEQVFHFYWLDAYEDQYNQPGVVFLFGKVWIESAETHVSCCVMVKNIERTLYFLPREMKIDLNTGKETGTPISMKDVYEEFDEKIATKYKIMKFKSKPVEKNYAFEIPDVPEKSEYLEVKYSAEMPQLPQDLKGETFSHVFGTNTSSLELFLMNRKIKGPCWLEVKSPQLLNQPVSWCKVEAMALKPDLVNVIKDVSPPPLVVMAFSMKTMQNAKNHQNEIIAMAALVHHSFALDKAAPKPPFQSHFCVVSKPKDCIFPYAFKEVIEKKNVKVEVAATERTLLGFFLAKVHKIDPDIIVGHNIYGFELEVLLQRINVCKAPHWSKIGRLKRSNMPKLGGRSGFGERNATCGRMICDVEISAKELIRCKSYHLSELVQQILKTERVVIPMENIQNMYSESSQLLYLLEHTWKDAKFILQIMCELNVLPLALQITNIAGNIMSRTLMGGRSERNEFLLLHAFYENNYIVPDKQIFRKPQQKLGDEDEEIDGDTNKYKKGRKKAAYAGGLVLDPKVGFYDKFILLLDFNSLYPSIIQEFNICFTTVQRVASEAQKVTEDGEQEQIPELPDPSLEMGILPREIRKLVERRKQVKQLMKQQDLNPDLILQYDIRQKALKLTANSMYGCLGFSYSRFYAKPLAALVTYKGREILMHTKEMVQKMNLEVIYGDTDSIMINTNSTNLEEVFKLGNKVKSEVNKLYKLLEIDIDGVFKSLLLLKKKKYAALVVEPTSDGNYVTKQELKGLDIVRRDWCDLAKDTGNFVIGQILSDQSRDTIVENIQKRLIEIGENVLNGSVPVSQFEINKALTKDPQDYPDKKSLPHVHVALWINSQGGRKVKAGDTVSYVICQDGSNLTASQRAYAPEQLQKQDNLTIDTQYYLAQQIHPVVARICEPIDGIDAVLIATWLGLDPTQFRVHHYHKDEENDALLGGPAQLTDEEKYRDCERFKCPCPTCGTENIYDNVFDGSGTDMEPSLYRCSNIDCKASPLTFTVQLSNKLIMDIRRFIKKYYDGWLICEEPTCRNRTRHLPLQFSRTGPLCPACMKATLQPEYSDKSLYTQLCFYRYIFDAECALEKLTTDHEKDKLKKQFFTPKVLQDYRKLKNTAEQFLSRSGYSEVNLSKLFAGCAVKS

HUVEC = assay: Cytotoxicity against HUVEC assessed as cell after 48 hrs by MTT assay; format: cell-based; settings: Homo sapiens; summary of the method: as §4

Activity (Escherichia coli [2])	EC50 [3] [mM]	Activity (Thermococcus sp. 9oN-7 [5]) [%]	Stability [7]	EC50 [8] [mM]	remaining at 22 h, 1000 µM [10] [%]	remaining at 22 h, 1000 µM [12] [%]	Activity (Escherichia coli [13])	Activity (Thermococcus sp. 9oN-7 [14])	EC50 [15] [µM]	Structure (SMILES)	Drug metabolism [1] [nmol/min/µg]	IC50 (CFPAC-1 [4]) [nM]	IC50 (K562) [µM]	IC50 (HeLa [6]) [µM]	IC50 (CFPAC-1 [9]) [nM]	IC50 (HeLa [11]) [µM]	IC50 (HUVEC) [µM]
–	–	–	–	–	–	–	–	–	–	Nc1ncnc2c1ncn2[C@@H]1O[C@H](COP(N)(=O)O)[C@@H](O)[C@H]1O	1.71	–	–	–	–	–	–
inactive	> 2	100	Stable	> 2	76.7	82.8	inactive	inactive	> 500	Nc1ccn([C@@H]2O[C@H](COP(=O)(O)NC(=O)c3ccncc3)[C@@H](O)C2(F)F)c(=O)n1	–	450	0.1	10	620	0.9	0.05
inactive	> 2	100	Stable	> 2	71	45.9	inactive	inactive	> 500	CC(=O)N[C@@H](Cc1ccccc1)C(=O)NP(=O)(O)OC[C@H]1O[C@@H](n2ccc(N)nc2=O)C(F)(F)[C@@H]1O	–	450	80	> 1000	420	45	200

Structure (SMILES)	Activity (Escherichia coli [2])	EC50 [3] [mM]	Activity (Thermococcus sp. 9oN-7 [5]) [%]	Stability [7]	EC50 [8] [mM]	remaining at 22 h, 1000 µM [10] [%]	remaining at 22 h, 1000 µM [12] [%]	Activity (Escherichia coli [13])	Activity (Thermococcus sp. 9oN-7 [14])	EC50 [15] [µM]	Drug metabolism [1] [nmol/min/µg]	IC50 (CFPAC-1 [4]) [nM]	IC50 (K562) [µM]	IC50 (HeLa [6]) [µM]	IC50 (CFPAC-1 [9]) [nM]	IC50 (HeLa [11]) [µM]	IC50 (HUVEC) [µM]
Nc1ccn([C@@H]2O[C@H](COP(=O)(S)NC(=O)c3ccccc3)[C@@H](O)C2(F)F)c(=O)n1 (some centres undefined)	inactive	0.99	100	Stable	1.03	100	91.5	inactive	inactive	350	–	315000	800	900	425000	650	> 1000
